Here are results for 48 sequences from the EternaBench riboswitch data.

The term apparent Kd denotes a dissociation constant that holds for the conditions of the assay.

The subject of the series is MS2 coat protein. The series can be described thus: apparent Kd, MS2 coat protein; higher = weaker binding; RNA-MaP array; FMN 200 µM where present. The essentials: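 Stalled E. coli RNA polymerase transcribed the designs on Illumina sequencing-chip clusters. SNAP-549-labelled MS2 coat protein was titrated from 0.7 or 1.5 nM, doubling to 3 µM, without and then with constant ligand, in 100 mM Tris-HCl pH 7.5, 80 mM KCl, 4 mM MgCl2, BSA, DTT, yeast tRNA and Tween-20. Per-cluster binding curves were fitted to green signal normalised to red-channel RNA signal and control-cluster median Fmax. The apparent Kd is the median of the filtered fits.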

The mark [1] stands for this setting: designed as: OFF switch for flavin mononucleotide, no ligand.
[2] abbreviates: ligand present: flavin mononucleotide, designed as: OFF switch for flavin mononucleotide.
Setting [3] is: designed as: ON switch for flavin mononucleotide, no ligand.
[4] abbreviates: ligand present: flavin mononucleotide, designed as: ON switch for flavin mononucleotide.

With “UAAUCACCCUCAUGUACCUGAGGACAUGAGGAUCACCCAUGUAAGGAUAUAGCCAUUAAAUCUAACUAGAAGGUAUAGGUAAUC”, the “apparent Kd” value is, setting by setting: under setting [1], 808 nM; under setting [2], 624 nM.
On the same counts, the results for “CGGCGGGCAGGAUAUACAUGAGGAUCACCCAUGUGUGUCCAUACGCGUGAGUCCUCGUGUAGAAGGGUUUGUUG” are 14.9 nM and 13.4 nM.
Taken in the same sequence, the figures for “AGAUCGAGUGUGAGGAUAUUGACCGGACGACCCAUCGAGAAGGCACAUGAGGAUCACCCAUGUGAUUCGGCUCA” were 17.7 nM and 26.4 nM.
Taken in the same sequence, the figures for “UCGCUGCGAGGAUAUACGUGCGCGCGCUUUCGUUUGCGCGUACAUGAGGAUCACCCAUGUAGAAGGCGCGCUGC” were 16.2 nM and 15.8 nM.
As to “GCGGCUCACAUGAGGAUCACCCAUGUUCGCAUAUUGUGAAACAGAAGGCGGACUCAGCGAUGGGCCGAGGAUAUGUUUCCCACA”, the “apparent Kd” value is 124 nM under setting [3] and 25.8 nM under setting [4].
For “CGCUCAAUAUAUAAGGAAAGAAUCAGAAGGCGUUACAUGAGGAUCACCCAUGUUUUGUAUAGUAACGAGGAUAUGAUAUGAGCG”, the “apparent Kd” value reads like this: under setting [1], 17.9 nM; under setting [2], 15.3 nM.
Taken in the same sequence, the figures for “CGGACCCGAGGAUAUCGUAAACCCGACAUGAGGAUCACCCAUGUCAUCCUCACGGCGCCACGAGAAGGCGGUGUUA” were 24.2 nM and 75.7 nM.
With “GGACAUCCCACAGGAUAUGCUGGACUUUGUCCAGCAGAAGGGUGAAACACAUGAGGAUCACCCAUGUGGAUGUCCAUAUUUAAU”, the “apparent Kd” value reads like this: under setting [3], 180 nM; under setting [4], 694 nM.
For the sequence “CAUGUCCUCACAGGAUAUGCUGGACUUUGUCCAGCAGAAGGGUGUUAACAUGAGGAUCACCCAUGUGGACAUGAUAUAUUUAAG”, the “apparent Kd” value is 757 nM under setting [3] and 66.2 nM under setting [4].
As to “AAAACCAGAGGAUAUGCGCAUAGAUCAGACUUUGUUUCUUAACAUGAGGAUCACCCAUGUAGAAGGCUGUAAAA”, the “apparent Kd” value runs as follows: under setting [1], 17.3 nM; under setting [2], 15.4 nM.
On the same counts, the results for “CCGGUUGGCGCAGGAUAUACAUGAGGAUCACCCAUGUUCAUCAGGAUCACCGAUGAGUUUUUGUUGUAGAAGGGUGGCCCGGCC” are 35.2 nM and 37.2 nM.
Turning to “CGAGAUCUUGAGAAGGCAUAAUAUAUAAUACCACAUGUUUACAUGAGGAUCACCCAUGUUUCCAAUGAGGAUAUCAGGAUUUCG”, the “apparent Kd” value is, setting by setting: under setting [1], 19.6 nM; under setting [2], 14.8 nM.
On the same counts, the results for “GCUGACGAUGUAGGAUAUCAGUAUAAUAAAUACUGAGAAGGACAUGAGGAUCACCCAUGUAAACUCCGUCAGCAGAGGAAACUC” are 19.6 nM and 24.1 nM.
“AAAAGACAUGAGGAUCACCCAUGUCAAGACAUAGGAGGAUAUGUCUGGAAAAAAGACUGGACAGAAGGCCUUUGUC”: the “apparent Kd” value runs as follows: under setting [3], 19.9 nM; under setting [4], 17.4 nM.
With “GCAUAUCAGGGAGGAUAUGACAUGAGGAUCACCCAUGUAAUUAUGGCUCUGUCAGAAGGCCCAUCGUCAGUAUAGUGACGAGAC”, the “apparent Kd” value under setting [1] turned out to be 375 nM and the “apparent Kd” value under setting [2] stood at 137 nM.
Taken in the same sequence, the figures for “AAUUGCCUAGGAUAUACUUGGGCCCGCUCAUACUCCAAUGGACAUGAGGAUCACCCAUGUAGAAGGAGGACCCA” were 17.2 nM and 39.4 nM.
Take “UGGUACUAGGGAGGAUAUGGGAAGAUACAUGAGGAUCACCCAUGUUUAAGAUUGCCGAGAGGCAACUAGAAGGCCCUAGUACCU”: the “apparent Kd” value was found to be 1120 nM under setting [3] and 130 nM under setting [4].
In the case of “UCACGGGAUUGAGGAUAUAUUUAAAUUUUUACAAUAGAAGGCAAAUUUUUAGUUUUUUCACUUUACAUGAGGAUCACCCAUGUU”, the “apparent Kd” value reads like this: under setting [1], 28.8 nM; under setting [2], 24.5 nM.
On to “UUACCUUAUGAGAAGGCGGUCAUGAAACAUGAUCGAGGAUAUCAUGUAAACAUGAGGAUCACCCAUGUAUGGGUAUUAUGGUAG”, for which the “apparent Kd” value under setting [3] is 303 nM and the “apparent Kd” value under setting [4] came to 52 nM.
On the same counts, the results for “GGACGUCACAUGAACAUGAGGAUCACCCAUGUAAAUUCUCAUGAGGAUAUGGUUCCUAAUUGGAACCAGAAGGCAUGGACGUCC” are 1450 nM and 408 nM.
For “AGAUGGCGAGGAUAUACAUGAGGAUCACCCAUGUGAGAUAAAUAAGUGAGGAAGAAAAGUAGAAGGCGCUGUCA”, the “apparent Kd” value worked out at 81.3 nM under setting [1] and 387 nM under setting [2].
Turning to “CGGCGCUGUCGAGAGGAUAUGCGGUGAUGGACAUGAGGAUCACCCAUGUUAGCGAUAGCAUCACGGUAGAAGGCUCUACGGCCUG”, the “apparent Kd” value by setting is: under setting [3], 112 nM; under setting [4], 15.6 nM.
Turning to “UUACAUACAAAGGUACAUGAGGAUCACCCAUGUUUGUUGGGAAGAAGGGUAACAGUACUACAUUUAUAGGAUAUUUCACAAAUA”, the “apparent Kd” value by setting is: under setting [3], 95.5 nM; under setting [4], 64 nM.
Consider “GCGUCAGAAUUAAUUGUGACAUACAGAAGGCAAUAGUUAAUUUCAGACAUGAGGAUCACCCAUGUUGAGGAUAUGUAGAGAAUC”, for which the “apparent Kd” value reads like this: under setting [1], 11.8 nM; under setting [2], 10.5 nM.
Taken in the same sequence, the figures for “GGAAGGUCAGGAUAUGCGAGGGAGUGGGAAAUAGGAUGGUAGCAGAAGGGACAUGAGGAUCACCCAUGUUAGGA” were 31 nM and 27.3 nM.
On the same counts, the results for “CAGACACAUGAGGAUCACCCAUGUGAGGAUAUGCGUACGUUGUCCGUAGGCGACGUGCGCAGAAGGCACAAAGG” are 73.4 nM and 104 nM.
As for “UAAUGUUAGCGAGGAUAUCGUUUAUUGAAGUUACGAGAAGGCGCUCUUCUUACAUGAGGAUCACCCAUGUCUGUUUUGCAUGAU”, under setting [4], the “apparent Kd” value was found to be 51.9 nM.
In the case of “CGUACACAUGAGGAUCACCCAUGUCAGAGGCGGUCAGGAUAUGGGCGGCAUCCGCUAUAGCCAGAAGGGACUGAUG”, the “apparent Kd” value runs as follows: under setting [3], 173 nM; under setting [4], 73.6 nM.
Regarding “AGGGAGUAAGGAUAUCGGAAAGGACACGAAAGUGACAAAGACGAGAAGGUACAUGAGGAUCACCCAUGUAAAAA”, the “apparent Kd” value by setting is: under setting [1], 21.3 nM; under setting [2], 20.1 nM.
With “GUCUGAUUGUAGAAGGUACUUAAUACUCAUGUAACAUGAGGAUCACCCAUGUAUCAACAAUAUUGUAAGGAUAUACAUAUCUCA”, the “apparent Kd” value came to 478 nM under setting [3] and 258 nM under setting [4].
On the same counts, the results for “CUCACUCCAAAGAGCGCGUCUGCCUGAGAAGGGUGCUAAUUAAUUACAUGAGGAUCACCCAUGUCACAGGAUAUCAGGGUCGCU” are 622 nM and 230 nM.
“AAUAUAGAGCUGGACUCAAAAUAAACAUGAGGAUCACCCAUGUAGGAUAUCAGCACGAUAAGUGCUGAGAAGGACAUCCAGCUC”: the “apparent Kd” value under setting [1] came out at 15.4 nM and the “apparent Kd” value under setting [2] worked out at 14.2 nM.
On to “UAAGAAGCACUCGGAACCGGACAAUGAGAAGGCCACGCACAUGAGGAUCACCCAUGUAAAGCUAUGGAGGAUAUCAUGAUGGAA”, for which the “apparent Kd” value runs as follows: under setting [3], 80.9 nM; under setting [4], 8.71 nM.
On the same counts, the results for “GGACAUUUACAGAAGGGCAAAUUUUAUAGUGAAUAUUUAGUUCUGAUUUGCAGGAUAUGUUGAACAUGAGGAUCACCCAUGUCC” are 18.3 nM and 10.9 nM.
With “CCAUACCGAGGAUAUACAUGAGGAUCACCCAUGUCAAAACCACGUGUACGGCGGUCUUGUAGAAGGCGGAAAUA”, the “apparent Kd” value worked out at 11 nM under setting [1] and 16 nM under setting [2].
As for “AGCGGCGCGGGCCACCGCAGAACCAGAAGGACAUGAGGAUCACCCAUGUAACAGAACAGGGCGGUGUAGGAUAUGGCAGGCUCG”, the “apparent Kd” value runs as follows: under setting [1], 25.1 nM; under setting [2], 46.2 nM.
On to “AUCAUGUUAGGAUAUACAAGAAAAGAAAAGAAAGAAAAGAAGUAGAAGGAACAUGAGGAUCACCCAUGUAAGAA”, for which the “apparent Kd” value worked out at 27.3 nM under setting [1] and 45.4 nM under setting [2].
For the sequence “UGGAAUUGCGAGAAGGACAUGAGGAUCACCCAUGUAGGAUAUCGACCUAGGUGCAGAUCGUUAUAGGAUCUCUUCGCUUCUAGG”, the “apparent Kd” value by setting is: under setting [3], 16.7 nM; under setting [4], 7.14 nM.
On to “UUUCAGUCAGGAUAUCGUUAAUUUAAUUGUUUGUAUUAGUUCGAGAAGGGACAUGAGGAUCACCCAUGUACUCU”, for which the “apparent Kd” value came to 19.6 nM under setting [1] and 20 nM under setting [2].
Turning to “AUCAACCAGGCAGGAUAUCAAUGUGGCCUCAUCGUACACCCUCGCAACAUGAGGAUCACCCAUGUUGAGAAGGGCCAAUUGAGA”, the “apparent Kd” value runs as follows: under setting [1], 8.52 nM; under setting [2], 8.99 nM.
With “CCGGAAAUACAGGAUAUAGGAGUAAAUAUACUCCUAGAAGGGUAUACAUGAGGAUCACCCAUGUGUCCUACCGG”, the “apparent Kd” value by setting is: under setting [1], 26.6 nM; under setting [2], 27.3 nM.
As to “AAUAUAAAAGAGCUGGAUAAACUCACAUGAGGAUCACCCAUGUAGGAUAUCAGCACGAUAAGUGCUGAGAAGGACAACCAGCUC”, the “apparent Kd” value by setting is: under setting [1], 14.8 nM; under setting [2], 15.3 nM.
As to “GGGUUCAUGUAAGGAUAUGUAUUGUUAAUCGGAGCAGAAGGUACAUGAGGAUCACCCAUGUCAACCUAGAGCAAGGCUUCUUAG”, the “apparent Kd” value under setting [1] came to 19.7 nM and the “apparent Kd” value under setting [2] stood at 58 nM.
On the same counts, the results for “GGAGAUACAUGAGGAUCACCCAUGUAGGAUAUCUAGUAUAUAUAUGGCGAAAGCCAUAUAUAUAUAGAGAAGGGCGUACACACC” are 9 nM and 7.91 nM.
Regarding “AGUUGCAAACACAACAUGAGGAUCACCCAUGUACUCUCGUGUAAGGAUAUACAUUCGUAUGGAAAGUAGAAGGUACUAAUUAUG”, the “apparent Kd” value amounted to 27.3 nM under setting [3] and 32.1 nM under setting [4].
Turning to “GUACUACAUGAGGAUCACCCAUGUGAGGAUAUGCGAAUUUCAUCAAAAGAUGAAAUUUGCAGAAGGCACUGUAC”, the “apparent Kd” value is, setting by setting: under setting [1], 46.7 nM; under setting [2], 34 nM.
Taken in the same sequence, the figures for “AGCCUACAUGAGGAUCACCCAUGUCAGGAUAUCUCGCGGCGCGUCAAGUUCACGCCGCAGAGAAGGGACUCGGG” were 47.9 nM and 47.3 nM.
For “UUGUCGCAUGUAGGAUAUGUAUGUUAUUAUCAUACAGAAGGACAUGAGGAUCACCCAUGUGUAUUAUUAUUAUAUGUUACAUAU”, the “apparent Kd” value turned out to be 20.4 nM under setting [1] and 19.8 nM under setting [2].
